This is a sample that favours compounds with a hit; in the whole collection about 4.7% have one here.
MrgX1 ag – agonists of human MrgX1 receptor. Q96LB2. MrgX1-HEK293 cells, Fluo-4 calcium fluorescence, agonist mode; active compounds read high. B-score at 10 µM. 310,000 compounds, 0.44% hits. AID 588627;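 active = calcium response B-score plate-corrected fluorescence ratio at least 3 library SD, with starting fluorescence B-score inside 5 SD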
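Assay system: MrgX1-expressing HEK293 cells / Amount: fifteen thousand cells per well / Doses: test compound in the initial addition of three / Timing: cells plated overnight, dye loaded 0.5 h 37 °C, 0.5 h room temperature / Technique: kinetic calcium dye fluorescence, Fluo-4 NW / Control set: positive and negative controls per plate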
RGS4 block – human RGS4 inhibition; P49798; HEK293 M3R/RGS4 inducible, Fluo-4 calcium flux; active compounds read high; triggered by carbachol at its EC20; B-score at 10 µM; 310,000 compounds, 0.45% hits;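 active = B-score, a plate-corrected calcium signal, over three deviations above library mean, with baseline fluorescence within five deviations of library mean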;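 note: RGS4 expression induced by doxycycline in cells with stable M3 receptor; B-score is computed from the integrated fluorescence ratio over baseline after carbachol; higher B-score means a larger calcium signal and so more RGS4 inhibition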
RGS4 act – RGS4 potentiation or activation | HEK293 M3R/inducible RGS4, carbachol calcium flux Fluo4; active compounds read low | 310,000 compounds, 0.92% hits | B-score at 10 µM;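 active = B-score of the integrated calcium signal more than 4 SD below the library mean, with starting fluorescence not abnormally high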;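 note: negative B-score means reduced calcium response which marks RGS4 activation or potentiation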
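Material: Inducible-RGS4 HEK293 cells carrying M3 receptor; also added: carbachol at ECmax as muscarinic agonist stimulus; incubation: compound preincubation 20 min at room temperature before agonist; signal: Fluo4-AM (2 µM) calcium-flux fluorescence, kinetic read; measure: integrated calcium ratio converted to B score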
MrgX1 antag – antagonists of human MrgX1 receptor; MRGX1-HEK293 calcium flux, Fluo-4, BAM8-22 antagonism; active compounds read low; B-score at 10 µM; 310,000 compounds, 1.3% hits; Q96LB2;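 active = calcium-response B-score plate-corrected more than 3 library SD below zero, starting fluorescence within 5 deviations, no agonist response on first addition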;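 note: peak minus trough fluorescence over baseline after final BAM8-22 challenge near maximal dose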
Cl transport mod – KCC2 (human) Cl- transport modulation | KCC2 cells, thallium flux FluoZin-2 fluorescence | B-score of Tl+ flux slope (higher = more flux/activation; lower = inhibition) at 10 µM | 190,000 compounds, 2.2% hits | AID 1456;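 active = thallium flux slope and its plate-corrected score both differing from the plate sample mean at a set confidence after two filtering rounds, in either direction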;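 note: slope of fluorescence scaled to starting intensity during 10 to 20 s after thallium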
MrgX1 allo act – human MrgX1 positive allosteric modulation, primary screen; Q96LB2; MrgX1-HEK293, Fluo-4 calcium flux, FDSS; active compounds read high; AID 588675; B-score at 10 µM; 310,000 compounds, 0.63% hits;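 active = plate-corrected calcium response at least 3 library SD above typical, normal starting fluorescence, not activating the receptor alone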;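 note: compound read alongside a low EC10 to EC30 dose of BAM8-22 agonist; peak minus trough fluorescence over baseline measured at the second addition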
KCC2 sec1 – KCC2 (human) modulation, secondary assay. 3,700 compounds, 15% hits. shares compounds with Cl transport mod. HEK293-KCC2, thallium flux, FluoZin2 fluorescence; active compounds read high. normalised thallium flux (F/F0 slope) at 10 µM;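 active = thallium flux slope above the same plate's solvent-only control mean plus 3 SD; inconclusive = the two replicate wells disagree; inactive = no significant difference from solvent-only control wells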
KCC2 bumet counter – thallium flux despite bumetanide block in KCC2 cells, secondary assay 3 | AID 1714 | normalized thallium flux at 10 µM | HEK293-KCC2 + bumetanide/ouabain, thallium flux FluoZin2; active compounds read high | 3,700 compounds, 49% hits | shares compounds with Cl transport mod;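 active = thallium entry rate above the same plate's blocked-transporter control wells by more than 3 SD; inconclusive = the two repeat wells disagree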;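 note: raw slope of fluorescence over initial fluorescence between 10 and 20 s after thallium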
KCC2 secondary2 – confirmation of human KCC2 transport modulators; HEK293-KCC2, thallium flux FluoZin2 fluorescence; actives lie on both sides; F/F0 rise rate, 10–20 s post-thallium; AID 1715; 3,700 compounds, 23% hits; shares compounds with Cl transport mod; normalized thallium flux at 10 µM;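 active = thallium flux slope more than 3 SD above or below the plate's solvent-only control mean, mostly below; inconclusive = the two repeat wells disagreed; inactive = no significant shift from solvent-only controls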
HEK293 Tl flux – counter-screen for KCC2 modulators: effect in parental HEK293 cells. shares compounds with Cl transport mod. thallium flux rate (normalised fluorescence) at 10 µM. thallium flux FluoZin2, ouabain; baseline-ratio fluorescence slope, 10–20 s after thallium. 3,700 compounds, 46% hits;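 active = thallium flux rate significantly above the same plate's solvent-only control wells, beyond their mean plus 3 SD; inconclusive = the two replicate wells gave conflicting results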
KCC2 retest ouab – KCC2 (human) modulation, ouabain retest. 3,700 compounds, 48% hits. HEK293-KCC2, thallium flux FluoZin2 fluorescence; bidirectional: low = inhibitor, high = activator. raw Tl+ flux slope (below DMSO = inhibition, above = activation) at 10 µM. shares compounds with Cl transport mod;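 active = thallium flux slope beyond 3 SD from same-plate DMSO control mean in most replicates, usually higher, sometimes lower; inconclusive = repeat tests gave conflicting results; inactive = no significant difference from controls in most replicates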;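 note: slope of initial-normalized fluorescence between seconds 10 and 20 after thallium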
HEK counter2 – acts in parental HEK cells, second KCC2 counter-screen. shares compounds with Cl transport mod. 3,700 compounds, 33% hits. HEK293 parental, thallium flux FluoZin-2 fluorescence slope. AID 1718. thallium flux slope at 10 µM;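 active = thallium flux slope above the same plate's solvent-control mean plus 3 SD in both duplicate wells; inconclusive = duplicate wells that disagreed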;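 note: run without ouabain in cells lacking the KCC2 cotransporter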
Numbers stand for hits; i = inactive; ? = inconclusive; nt = no result given; ! = a repeat was not active.

SMILES | MrgX1 ag | RGS4 block | RGS4 act | MrgX1 antag | Cl transport mod | MrgX1 allo act | KCC2 sec1 | KCC2 bumet counter | KCC2 secondary2 | HEK293 Tl flux | KCC2 retest ouab | HEK counter2
c1ccc(CSc2nnc(-c3ccco3)n2Cc2ccco2)cc1 | i | i | i | i | nt | i | i | ? | 0.026 | 0.0051 | 0.014 | 0.0086
Cc1cccc(N=Nc2c(C)[nH]n(C(N)=S)c2=O)c1C | i | i | i | i | 5.78 | i | i | 0.00925 | i | 0.00983 | i | ?
CC/C(Cc1ccccc1)=N/NC(=O)c1cccc(Br)c1 | i | i | i | i | 9.2 | i | i | 0.01 | i | 0.016 | i | 0.015
O=C(O)c1ccc(N2CCCCS2(=O)=O)cc1 | i | i | i | i | nt | i | i | i | 0.0261 | i | i | i
CCOc1ccc(NS(=O)(=O)c2ccc(C(=O)N(C)Cc3cccc(OC)c3OC)cc2)cc1 | i | i | i | i | nt | i | nt | nt | nt | nt | nt | nt
Cc1cc(C)c(C)c(S(=O)(=O)NCC(=O)Nc2ccccc2F)c1C | nt | i | i | nt | nt | nt | nt | nt | nt | nt | nt | nt
O=C(NC(=S)Nc1ccccc1N1CCCCC1)c1cccs1 | i | i | i | i | 18 | i | ? | 0.035 | i | 0.051 | 0.042 | 0.016
NNC(=O)c1ccc2ccccc2n1 | nt | nt | nt | nt | 26 | nt | i | 0.056 | 0.042 | 0.038 | 0.047 | 0.023
CCc1cc(-c2n[nH]c(=S)n2CC)cs1 | i | i | i | i | i | i | nt | nt | nt | nt | nt | nt
OC(CNCc1ccc(F)cc1)(c1ccc(F)cc1)c1ccc(F)cc1 | i | i | i | i | i | i | nt | nt | nt | nt | nt | nt
COc1ccc(/C(O)=C2/C(=O)C(=O)N(CCN(C)C)C2c2ccccn2)cc1OC (configuration not stated) | i | i | i | i | 4 | i | i | i | i | ? | i | ?
O=C(CSc1nnc(-c2ccccn2)n1Cc1ccco1)c1ccc(Cl)cc1 | i | i | i | i | nt | i | i | ? | i | 0.006 | i | i
COc1ccccc1C(=O)NNC(=O)c1ccc(F)cc1 | i | i | i | i | i | i | nt | nt | nt | nt | nt | nt
O=C(c1ccc2c(=O)n(C3CCCC3)c(=S)[nH]c2c1)N1CCCCCC1 | i | i | i | i | 5.32 | i | i | 0.0247 | i | 0.0101 | i | 0.0128
COc1cc(NC(=O)c2ccc3c(c2)S(=O)(=O)N=C2CCCCCN23)cc(OC)c1 | i | i | i | i | nt | i | nt | nt | nt | nt | nt | nt
O=C(CSc1nc2[nH]ncc2c(=O)[nH]1)N1CCCCC1 | i | i | i | i | i | i | nt | nt | nt | nt | nt | nt
O=C(COc1cccc(F)c1)NNC(=O)c1cccc(-n2cccc2)c1 | i | i | i | i | nt | i | nt | nt | nt | nt | nt | nt
CC(=O)NCc1ccc(C(=O)CCl)s1 | i | i | i | i | i | i | nt | nt | nt | nt | nt | nt
CCOCc1[nH]c(=S)[nH]c(=O)c1Cc1ccc(OCC(C)C)cc1 | i | i | i | i | 21.9 | i | 0.0138 | 0.061 | i | ? | 0.0395 | ?
